Active and inactive are the calls of the source. The calls are words filed in the database; no cut-off is given here.
Assays:
[1] = test system: Human immunodeficiency virus 1; test: Antiviral activity against HIV1 in human MT4 cells assessed as prevention of virus-induced cytopathogenicity; assay type: functional, organism-based
How it was run: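 MT-4 cells, 1 × 10⁴ per well, with serial compound dilutions from a 100 mM DMSO stock. Infected with HIV-1 at 100 CCID50. Four-day incubation at 37 °C, then viable cells measured by MTT. Read-out is inhibition of virus-induced cytopathogenicity, assessed at non-cytotoxic concentrations.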

MT4 = test: Antiproliferative activity against human MT4 cells assessed as reduction of growth by MTT assay; assay type: functional, cell-based
How it was run: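 MT-4 lymphoblastoid T cells (ATCC) in RPMI 1640 with 10% FCS, penicillin/streptomycin, checked for mycoplasma. 1 × 10⁴ mock-infected cells per well with serial dilutions from a 100 mM DMSO stock. Incubated 4 days at 37 °C, viable cells counted by MTT. IC50 versus untreated controls by linear regression. Mean of three separate experiments.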

CCRF-CEM = test: Growth inhibition of human CCRF-CEM cells after 48 hrs by sulforhodamine B assay; assay type: functional
How it was run: (§1)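 NCI screen panel. Five 10-fold concentrations from 10^-4 to 10^-8 M. Exposure for the last 48 h of a 72 h incubation. Growth estimated by sulforhodamine B protein assay. GI50 is the concentration giving 50% growth inhibition. Where that level was not reached or was exceeded, the value is given as above or below the highest or lowest concentration tested.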

HL-60(TB) = test: Growth inhibition of human HL-60(TB) cells after 48 hrs by sulforhodamine B assay; assay type: functional; conditions: HL-60, 48 h
How it was run: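 NCI 60-cell-line screen protocol: cells exposed to compound at five 10-fold dilutions from 10^-4 to 10^-8 M for the last 48 h of a 72 h incubation. Sulforhodamine B protein assay estimated viability/growth. GI50 (50% growth inhibition) derived; where not reached or exceeded, reported as greater or less than the highest or lowest concentration tested.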

K562 = test: Growth inhibition of human K562 cells after 48 hrs by sulforhodamine B assay; assay type: functional; conditions: K562, 48 h; how it was run: as §1
MOLT-4 = test: Growth inhibition of human MOLT4 cells after 48 hrs by sulforhodamine B assay; assay type: functional; conditions: MOLT-4, 48 h; how it was run: as §1
[2] = Growth inhibition of human […] cells after 48 hrs by sulforhodamine B assay; assay type: functional; how it was run: as §1
SR = test: Growth inhibition of human SR cells after 48 hrs by sulforhodamine B assay; assay type: functional
How it was run: (§2)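 NCI in vitro panel screen. Compounds tested at five 10-fold dilutions, 10^-4 to 10^-8 M. Cells in 96-well plates were exposed for the last 48 h of a 72 h incubation. Viability/growth was read by sulforhodamine B protein assay. GI50 is the concentration giving 50% growth inhibition. Values beyond the tested range are reported as greater or less than the maximum or minimum concentration.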

A549 = test: Growth inhibition of human A549 cells after 48 hrs by sulforhodamine B assay; assay type: functional; conditions: A549, 48 h; how it was run: as §1
EKVX = test: Growth inhibition of human EKVX cells after 48 hrs by sulforhodamine B assay; assay type: functional; how it was run: as §1
HOP-62 = test: Growth inhibition of human HOP62 cells after 48 hrs by sulforhodamine B assay; assay type: functional; conditions: HOP-62, 48 h; how it was run: as §1
HOP-92 = test: Growth inhibition of human HOP92 cells after 48 hrs by sulforhodamine B assay; assay type: functional; conditions: HOP-92, 48 h; how it was run: as §1
NCI-H23 = test: Growth inhibition of human NCI-H23 cells after 48 hrs by sulforhodamine B assay; assay type: functional; conditions: NCI-H23, 48 h; how it was run: as §1
NCI-H322M = test: Growth inhibition of human NCI-H322M cells after 48 hrs by sulforhodamine B assay; assay type: functional; how it was run: as §1
NCI-H460 = test: Growth inhibition of human NCI-H460 cells after 48 hrs by sulforhodamine B assay; assay type: functional; conditions: NCI-H460, 48 h; how it was run: as §1
NCI-H522 = test: Growth inhibition of human NCI-H522 cells after 48 hrs by sulforhodamine B assay; assay type: functional; conditions: NCI-H522, 48 h; how it was run: as §1
COLO 205 = test: Growth inhibition of human COLO205 cells after 48 hrs by sulforhodamine B assay; assay type: functional; conditions: COLO 205, 48 h; how it was run: as §1
HCT-116 = test: Growth inhibition of human HCT116 cells after 48 hrs by sulforhodamine B assay; assay type: functional; conditions: HCT-116, 48 h; how it was run: as §1
HCT-15 = test: Growth inhibition of human HCT15 cells after 48 hrs by sulforhodamine B assay; assay type: functional; conditions: HCT-15, 48 h; how it was run: as §1
HT-29 = test: Growth inhibition of human HT-29 cells after 48 hrs by sulforhodamine B assay; assay type: functional; conditions: HT-29, 48 h; how it was run: as §1
KM12 = test: Growth inhibition of human KM12 cells after 48 hrs by sulforhodamine B assay; assay type: functional; conditions: KM12, 48 h; how it was run: as §1
SW-620 = test: Growth inhibition of human SW620 cells after 48 hrs by sulforhodamine B assay; assay type: functional; conditions: SW-620, 48 h; how it was run: as §2
SF-268 = test: Growth inhibition of human SF268 cells after 48 hrs by sulforhodamine B assay; assay type: functional; conditions: SF-268, 48 h; how it was run: as §1
SF-295 = test: Growth inhibition of human SF295 cells after 48 hrs by sulforhodamine B assay; assay type: functional; conditions: SF-295, 48 h; how it was run: as §1
SNB-19 = test: Growth inhibition of human SNB19 cells after 48 hrs by sulforhodamine B assay; assay type: functional; conditions: SNB-19, 48 h; how it was run: as §2
U-251 = test: Growth inhibition of human U251 cells after 48 hrs by sulforhodamine B assay; assay type: functional; conditions: U-251, 48 h; how it was run: as §2
LOX IMVI = test: Growth inhibition of human LOXIMVI cells after 48 hrs by sulforhodamine B assay; assay type: functional; how it was run: as §1
Malme-3M = test: Growth inhibition of human MALME-3M cells after 48 hrs by sulforhodamine B assay; assay type: functional; how it was run: as §1
M14 = test: Growth inhibition of human M14 cells after 48 hrs by sulforhodamine B assay; assay type: functional; conditions: M14, 48 h; how it was run: as §1
SK-MEL-2 = test: Growth inhibition of human SK-MEL-2 cells after 48 hrs by sulforhodamine B assay; assay type: functional; conditions: SK-MEL-2, 48 h; how it was run: as §1
SK-MEL-28 = test: Growth inhibition of human SK-MEL-28 cells after 48 hrs by sulforhodamine B assay; assay type: functional; conditions: SK-MEL-28, 48 h; how it was run: as §1
SK-MEL-5 = test: Growth inhibition of human SK-MEL-5 cells after 48 hrs by sulforhodamine B assay; assay type: functional; conditions: SK-MEL-5, 48 h; how it was run: as §1
UACC-257 = test: Growth inhibition of human UACC257 cells after 48 hrs by sulforhodamine B assay; assay type: functional; conditions: UACC-257, 48 h; how it was run: as §2
UACC-62 = test: Growth inhibition of human UACC62 cells after 48 hrs by sulforhodamine B assay; assay type: functional; conditions: UACC-62, 48 h; how it was run: as §2
IGROV-1 = test: Growth inhibition of human IGROV1 cells after 48 hrs by sulforhodamine B assay; assay type: functional; conditions: IGROV-1, 48 h; how it was run: as §1
OVCAR-3 = test: Growth inhibition of human OVCAR-3 cells after 48 hrs by sulforhodamine B assay; assay type: functional; conditions: OVCAR-3, 48 h; how it was run: as §1
OVCAR-4 = test: Growth inhibition of human OVCAR4 cells after 48 hrs by sulforhodamine B assay; assay type: functional; conditions: OVCAR-4, 48 h; how it was run: as §1
OVCAR-8 = test: Growth inhibition of human OVCAR8 cells after 48 hrs by sulforhodamine B assay; assay type: functional; conditions: OVCAR-8, 48 h; how it was run: as §1
SK-OV-3 = test: Growth inhibition of human SKOV3 cells after 48 hrs by sulforhodamine B assay; assay type: functional; conditions: SK-OV-3, 48 h; how it was run: as §1
786-0 = test: Growth inhibition of human 786-0 cells after 48 hrs by sulforhodamine B assay; assay type: functional; conditions: 786-0, 48 h; how it was run: as §1
ACHN = test: Growth inhibition of human ACHN cells after 48 hrs by sulforhodamine B assay; assay type: functional; how it was run: as §1
CAKI-1 = test: Growth inhibition of human Caki1 cells after 48 hrs by sulforhodamine B assay; assay type: functional; conditions: CAKI-1, 48 h; how it was run: as §1
RXF 393 = test: Growth inhibition of human RXF393 cells after 48 hrs by sulforhodamine B assay; assay type: functional; conditions: RXF 393, 48 h; how it was run: as §1
SN12C = test: Growth inhibition of human SN12C cells after 48 hrs by sulforhodamine B assay; assay type: functional; how it was run: as §2
TK-10 = test: Growth inhibition of human TK10 cells after 48 hrs by sulforhodamine B assay; assay type: functional; conditions: TK-10, 48 h; how it was run: as §2
UO-31 = test: Growth inhibition of human UO31 cells after 48 hrs by sulforhodamine B assay; assay type: functional; conditions: UO-31, 48 h; how it was run: as §2
PC-3 = test: Growth inhibition of human PC3 cells after 48 hrs by sulforhodamine B assay; assay type: functional; conditions: PC-3, 48 h; how it was run: as §1
DU-145 = test: Growth inhibition of human DU145 cells after 48 hrs by sulforhodamine B assay; assay type: functional; conditions: DU-145, 48 h; how it was run: as §1
MCF7 = test: Growth inhibition of human MCF7 cells after 48 hrs by sulforhodamine B assay; assay type: functional; conditions: MCF7, 48 h; how it was run: as §1
NCI/ADR-RES = test: Growth inhibition of human NCI/ADR-RES cells after 48 hrs by sulforhodamine B assay; assay type: functional; how it was run: as §1
MDA-MB-231 = test: Growth inhibition of human MDA-MB-231 cells after 48 hrs by sulforhodamine B assay; assay type: functional; conditions: MDA-MB-231, 48 h; how it was run: as §1
MDA-MB-435 = test: Growth inhibition of human MDA-MB-435 cells after 48 hrs by sulforhodamine B assay; assay type: functional; conditions: MDA-MB-435, 48 h; how it was run: as §1
BT-549 = test: Growth inhibition of human BT549 cells after 48 hrs by sulforhodamine B assay; assay type: functional; conditions: BT-549, 48 h; how it was run: as §1

N#C/C(=C\N1CCNC1=S)C(N)=O
Activity [1]: inactive

N#C/C(=C\N1CCN(C(=O)c2ccco2)C1=S)C(=O)Nc1ccc(Cl)cc1
IC50 (MT4): 6.5 µM | GI50 (CCRF-CEM): 22.5 µM | GI50 (HL-60(TB)): 10.5 µM | GI50 (K562): 16.1 µM | GI50 (MOLT-4): 17.7 µM | GI50 [2]: 10.5 µM | GI50 (SR): 1.6 µM | GI50 (A549): 25.8 µM | GI50 (EKVX): 0.01 µM | GI50 (HOP-62): 25.7 µM | GI50 (HOP-92): 21.5 µM | GI50 (NCI-H23): 12.3 µM | GI50 (NCI-H322M): 28.6 µM | GI50 (NCI-H460): 19.9 µM | GI50 (NCI-H522): 16.7 µM | GI50 (COLO 205): 25.6 µM | GI50 (HCT-116): 15.2 µM | GI50 (HCT-15): 21.3 µM | GI50 (HT-29): 21.4 µM | GI50 (KM12): 16.3 µM | GI50 (SW-620): 17.3 µM | GI50 (SF-268): 17.8 µM | GI50 (SF-295): 20.2 µM | GI50 (SNB-19): 27.6 µM | GI50 (U-251): 17.3 µM | GI50 (LOX IMVI): 16.7 µM | GI50 (Malme-3M): 21.4 µM | GI50 (M14): 14.2 µM | GI50 (SK-MEL-2): 16.7 µM | GI50 (SK-MEL-28): 18.7 µM | GI50 (SK-MEL-5): 11.2 µM | GI50 (UACC-257): 16.5 µM | GI50 (UACC-62): 16.9 µM | GI50 (IGROV-1): 25.3 µM | GI50 (OVCAR-3): 15.5 µM | GI50 (OVCAR-4): 25.2 µM | GI50 (OVCAR-8): 20.6 µM | GI50 (SK-OV-3): 41.2 µM | GI50 (786-0): 17.4 µM | GI50 (ACHN): 15.3 µM | GI50 (CAKI-1): 13.2 µM | GI50 (RXF 393): 13.1 µM | GI50 (SN12C): 11.8 µM | GI50 (TK-10): 19.4 µM | GI50 (UO-31): 12 µM | GI50 (PC-3): 18.9 µM | GI50 (DU-145): 15.9 µM | GI50 (MCF7): 21 µM | GI50 (NCI/ADR-RES): 28.1 µM | GI50 (MDA-MB-231): 18.4 µM | GI50 (MDA-MB-435): 15.2 µM | GI50 (BT-549): 8.6 µM
